# Bioassay records as filed in PubChem.
# Only some compounds are listed: those with a hit (about 11% of all), similar ones and a draw of the others.
# Htt clearance – compounds clearing mutant huntingtin protein; AID 853; hit rate 0.42% among 47,000; HeLa Exon1htt(103Q)mCFP, aggregate imaging; zero = plate's median compound well; inhibition, % at 1.5 µM;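 active = inhibition of aggregate fluorescence above about 70%, also judged a hit by eye on the cell image, limit read from the data, passing the limit was not always enough; inconclusive = no rule stated for this call; inactive = not judged a hit on image review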;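 also: cells exposed to compound for three days before fixation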
# RORA act – activators of human nuclear receptor RORA | activation, % at 10 µM | CHO-K1 Gal4-RORA LBD luciferase reporter, luminescence; percent increase over mock-subtracted basal signal | P35398 | hit rate 1.5% among 65,000 | AID 560;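 active = activation above the mean of all tested compounds plus 3 SD, cut at about 49% in these data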
# D1 mod – D1 dopamine receptor (human) allosteric modulation; hit rate 5.9% among 58,000; B-score at 10 µM; HEK293 D1, CRE-luciferase, dopamine EC30 potentiation; actives deviate in either direction; P21728;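 active = luminescence count or its row- and column-corrected plate score outside the 99.7% band of the plate's sample wells, on either side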
# M1 antag – M1 muscarinic receptor (rat) antagonism | P08482 | CHO-M1 cells, Fluo-4 calcium, ACh EC80 antagonist mode; stronger effect = lower value | B-score at 10 µM | hit rate 3.4% among 64,000;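 active = calcium fluorescence response, raw or row-and-column corrected B-score, differing from the plate sample mean either way at a set confidence level, mostly lower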
# SF1 activator – activators of human nuclear receptor SF-1. activation, % at 10 µM. AID 522. CHO-K1 Gal4-SF-1 LBD luciferase reporter; % increase over DMSO SF-1-specific signal. hit rate 1.9% among 65,000;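 active = activation above the mean activation of all tested compounds plus 3 SD, cut at about 50% in these data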
# Target sequence (Q13285 whole entry, looked up, the tested form may be a part): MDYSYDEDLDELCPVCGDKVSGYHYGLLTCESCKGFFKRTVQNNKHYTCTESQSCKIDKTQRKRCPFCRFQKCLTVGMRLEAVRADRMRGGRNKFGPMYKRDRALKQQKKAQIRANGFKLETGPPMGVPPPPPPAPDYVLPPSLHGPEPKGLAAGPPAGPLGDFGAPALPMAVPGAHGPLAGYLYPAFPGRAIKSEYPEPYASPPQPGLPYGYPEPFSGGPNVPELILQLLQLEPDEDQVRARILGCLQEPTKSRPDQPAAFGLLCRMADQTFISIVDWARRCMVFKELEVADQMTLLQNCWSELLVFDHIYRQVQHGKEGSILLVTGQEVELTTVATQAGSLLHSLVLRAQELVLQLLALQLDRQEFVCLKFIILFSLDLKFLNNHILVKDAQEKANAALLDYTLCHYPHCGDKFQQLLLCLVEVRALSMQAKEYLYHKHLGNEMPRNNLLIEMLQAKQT
#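 System: CHO-K1 cells with Gal4–hSF-1 LBD chimera plus Gal4-driven luciferase; quantity: 4,000 CHO-K1 cells per well; compound: one dose, 10 µM compound, 1% DMSO; times: 20 h compound treatment, 37 °C; measured by: SteadyLite luciferase luminescence; read-out: percent activation versus DMSO; benchmarks: DMSO and mock-transfected background; replicates: one test per compound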
# M1 ag – M1 muscarinic receptor agonism; CHO-M1 cells, Fluo-4 calcium fluorescence, agonist mode; stronger effect = higher value; B-score at 10 µM; hit rate 3% among 64,000;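 active = fluorescence rise, raw or as B-score row- and column-corrected plate score, outside the 99.7% band of its plate's samples, either direction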
# M1 agonist conf – confirmation of rat M1 muscarinic receptor agonists | shares compounds with M1 ag | CHO-M1 cells, Fluo-4 calcium fluorescence, agonist mode; actives lie on both sides | fluorescence change (max-min) at 10 µM | hit rate 19% among 1,700 | AID 1488;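 active = fluorescence change differs from the solvent-only DMSO control mean at a set confidence level in both duplicate runs; inconclusive = differs from solvent-only control mean in just one of two runs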;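 also: an EC20 dose of acetylcholine follows compound addition during the same imaging run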
# M4 agonist ctr – counter-screen for M1 agonists: activity at rat M4 receptor; shares compounds with M1 ag; CHO M4/Gqi5 cells, Fluo-4 calcium fluorescence, agonist mode; actives lie on both sides; fluorescence change (max-min) at 10 µM; hit rate 9% among 1,700; AID 1741;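 active = fluorescence change differing from the plate's solvent-only control wells at 99.7% confidence in both duplicates, whether higher or lower; inconclusive = differs from solvent controls in only one of two duplicates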
# Numbers stand for hits; . = inactive; ? = inconclusive; / = no result given.
SMILES,Htt clearance,RORA act,D1 mod,M1 antag,SF1 activator,M1 ag,M1 agonist conf,M4 agonist ctr
COc1cc2[nH]c(=O)n(CCCCCC(=O)NCCCN3CCCC3=O)c(=O)c2cc1OC,/,.,.,.,.,.,/,/
Cc1cc(N2CCN(C(=O)c3ccco3)CC2)n2nc(C)nc2n1,/,.,.,.,.,.,/,/
Cc1ccc2[nH]c(=O)c(C(c3nnnn3CC3CCCO3)N3CCCc4ccccc43)cc2c1 (configuration not stated),.,.,.,.,.,.,/,/
Cc1ccc2occ(C(c3nnnn3C3CCCC3)N3CCN(C(=O)c4ccco4)CC3)c(=O)c2c1 (configuration not stated),.,.,.,.,.,2.7,?,?
Cc1n[nH]c(C)c1N1C(=O)c2cccc3c(N4CCCCCC4)ccc(c23)C1=O,.,.,.,-13.7,.,451,2972,2513
C=CCN(CC=C)S(=O)(=O)c1ccc2nc(NC(=O)C(C)C)sc2c1,.,60.0,.,-2.39,.,8.54,?,.
Cn1c(N2CCN(C(=O)NC34CC5CC(CC(C5)C3)C4)CC2)nc2ccccc21,.,/,/,/,/,/,/,/
CCOc1ccc(-c2nnn(CC(=O)NCc3ccc(F)cc3)n2)cc1OCC,.,.,.,.,.,.,/,/
CCCc1[nH]nc2c1C(CCc1ccccc1)C(C#N)=C(N)O2 (configuration not stated),/,.,.,.,.,2.7,?,.
COc1cc([C@@H]2[C@H]3CN(C)CC=C3C(C#N)=C(N)C2(C#N)C#N)cc2c1OCO2,/,.,/,.,.,6.65,.,.
CC(=O)c1c(C)nn(CC(O)Cn2c3c(c4cc(C)ccc42)CCCC3=O)c1C (configuration not stated),.,.,.,.,.,5.16,-42,.
Cn1c(NCCCN2CCOCC2)nc2c1c(=O)n(Cc1ccc(Cl)c(Cl)c1)c(=O)n2C,.,.,.,.,.,.,/,/
CC1CCN(C(=O)C2(NC(=O)Nc3cccc(F)c3)CCCCC2)CC1,.,/,/,/,/,/,/,/
COc1ccc(-c2csc(N(CC3CCCO3)C(=O)c3cccs3)n2)cc1 (configuration not stated),.,.,.,.,.,.,/,/
Cn1c(N)c(C(=O)COC(=O)Cn2cc(C(F)(F)F)ccc2=O)c(=O)n(C)c1=O,/,.,/,.,.,.,/,/
COC(=O)C(C)n1cnc2c(cnn2-c2ccc(Cl)cc2)c1=O (configuration not stated),.,.,/,.,52.6,4.63,.,.
CN(CCO)C(=O)CCC(=O)Nc1ccc(S(N)(=O)=O)cc1,.,.,.,.,.,.,/,/
COc1cccc(/C=N/n2cncn2)c1OCC#N,/,.,.,.,.,.,/,/
CC(C)(C)NC(=O)c1ccc2c(c1)C(=O)N(C1CCCCC1)C2=O,/,.,.,.,.,6.11,?,.
CC(C)Oc1snc(Cl)c1C(N)=O,/,.,/,.,.,.,/,/
COc1cccc(/C=N/n2c(C)nc3ccccc3c2=O)c1O,.,.,.,.,.,.,/,/
Cc1ccc(S(=O)(=O)NCC(c2cccnc2)N(C)C)cc1 (configuration not stated),/,.,/,.,.,.,/,/
O=C(NCCc1cccc(Cl)c1)c1cccnc1,/,.,.,-4.36,.,10.6,.,.
CS(=O)(=O)N(CC(=O)NC1CCCCCC1)Cc1ccc(Cl)cc1,.,/,/,/,/,/,/,/
Cc1nc2ncnn2c(C)c1Cc1ccc(Cl)cc1F,/,.,.,.,.,.,/,/
SMILES,Htt clearance,RORA act,D1 mod,M1 antag,SF1 activator,M1 ag,M1 agonist conf,M4 agonist ctr
COc1ccc2[nH]c(=O)c(CN(Cc3nnnn3Cc3ccc(F)cc3)CC3CCCO3)cc2c1 (configuration not stated),.,.,.,.,.,2.61,.,.
c1ccc(-n2nnnc2NCCc2c[nH]c3ccccc23)cc1,.,.,.,.,.,5.8,.,?
CN(C)CCCNc1oc(-c2cccc(Cl)c2)nc1C#N,/,.,.,.,.,.,/,/
Cc1c(O)ccc(C(=O)CN2C(=O)c3ccccc3C2=O)c1O,/,.,/,/,.,/,/,/
CCOc1ccccc1NC(=O)c1ccc2nccnc2c1,/,.,.,.,.,.,/,/
CCOC(=O)c1ccc2nc(NC(=O)c3cccs3)sc2c1,.,.,.,.,.,.,/,/
Clc1ccccc1COc1ccccc1-c1nnco1,.,.,.,.,.,.,/,/
Cc1ccc(N(CN2CCCC2=O)C(=O)c2ccc(OC(C)C)cc2)cc1,/,.,.,.,.,.,/,/
CN(CCCC(=O)Nc1ccncc1)S(=O)(=O)c1ccc(Cl)cc1,.,.,.,.,.,4.12,.,.
CC(=O)Nc1nc(C)c(-c2csc(Nc3ccc(O)cc3)n2)s1,/,.,.,-2,.,6.4,.,?
CCCOC(=O)c1ccc(OCC(O)Cn2c(C)nc3ccccc32)cc1 (configuration not stated),/,.,-3.24,.,.,5.69,?,.
CCc1c(C)nc2ncnn2c1NCCc1ccc(OC)c(OC)c1,/,.,.,.,.,.,/,/
CCN(CC)c1ccc2c(C)c(CN3CCOCC3)c(=O)oc2c1,.,.,.,-2.9,.,7.1,.,.
COc1ccc2[nH]c(=O)c(CN(CC3CCCO3)C(=O)Nc3ccccc3OC)cc2c1 (configuration not stated),/,.,/,.,.,6.43,.,.
CC(N=c1ccccn1C(=O)Nc1ccc(Cl)cc1)c1ccco1 (configuration not stated),.,.,.,.,.,4,-30,?
CCO/C(C)=N/n1c2nc3ccccc3nc2c2c(=O)n(C3CCCC3)c(C)nc21,.,.,.,.,.,9.43,?,.
COC(=O)c1ccc(-c2sc3nc(N4CCOCC4)c4c(c3c2N)CCCC4)o1,/,.,.,.,.,5.45,.,.
CC(C)Cn1c(N)c(C(=O)NCC2CCCO2)c2nc3ccccc3nc21 (configuration not stated),/,.,/,.,.,.,/,/
CC(=O)N1C(=O)C(=C2C=C(C)OC(C)=C2)c2ccccc21,/,.,.,.,.,28,?,.
CCN(CC)C(=O)Cn1c(=O)n(-c2ccccc2)c(=O)n1CC(=O)N(CC)CC,.,.,.,.,.,.,/,/
CCCc1cc(=O)oc2cc3occ(C)c3cc12,.,.,.,.,.,2.7,.,?
O=C(Nc1nnc(CCN2CCCCC2)s1)C1CCCCC1,.,.,.,.,.,2.7,?,.
